Calls of active or inactive are those of the source. No cut-off for these calls is given here.
Legend:
Rattus norvegicus [1] = test: Antiinflammatory activity in Albino Wistar rat assessed as inhibition of carrageenan-induced paw edema at equimolar dosage of Ibuprofen 10 mg/kg, po administered 1 hr before carrageenan challenge measured after 3 hrs by plethysmometer; format: functional
How it was run: (§1)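 Rats fasted 14 h with water only. Compounds given orally at dose equimolar to ibuprofen (10 mg/kg p.o.) 1 h before subplantar injection of 0.1 ml freshly prepared 1% carrageenan in saline into right hind paw. Control received 0.1 ml 0.9% saline orally. Change in paw volume (ml) at 3 and 5 h; % inhibition; one-way ANOVA with Dunnett's test.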

Rattus norvegicus [2] = test: Antiinflammatory activity in Albino Wistar rat assessed as inhibition of carrageenan-induced paw edema at equimolar dosage of Ibuprofen 10 mg/kg, po administered 1 hr before carrageenan challenge measured after 5 hrs by plethysmometer; format: functional; how it was run: as §1
Rattus norvegicus [3] = test: Antiinflammatory activity in Albino Wistar rat assessed as inhibition of carrageenan-induced paw edema at equimolar dosage of Ibuprofen 10 mg/kg, po administered 1 hr before carrageenan challenge by plethysmometer; format: functional, organism-based; set-up: dose 10 mg/kg; conditions: TDE = time-dependent effect, at 10 mg/kg; how it was run: as §1
Mus musculus [4] = test: Analgesic activity in mouse assessed as inhibition of acetic acid-induced writhing at equimolar dosage of Ibuprofen 10 mg/kg, po administered 30 mins before to acetic acid challenge measured for 20 mins relative to control; format: functional, organism-based; set-up: dose 10 mg/kg; conditions: at 10 mg/kg
How it was run: (§2)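 Writhing induced in mice by intraperitoneal 0.6% (v/v) acetic acid (80 mg/kg). Compounds given orally at dose equimolar to ibuprofen 10 mg/kg, 30 min before stimulus; ibuprofen 10 mg/kg orally as reference. Six animals per group.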

Rattus norvegicus [5] = test: Ulcerogenicity in Albino Wistar rat assessed as gastric ulceration at equimolar dosage of Ibuprofen 30 mg/kg, po relative to control; format: toxicity, organism-based, Stomach; set-up: dose 30 mg/kg, route oral; conditions: in vivo
How it was run: (§3)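 Oral dosing at three times the anti-inflammatory dose: ibuprofen 30 mg/kg or equimolar test compound. Three animals per group, sacrificed afterwards. Stomach wall sections stained with haematoxylin-eosin and examined at 10x and 40x for mucosal, submucosal and epithelial damage.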

Mus musculus [6] = test: Ulcerogenicity in mouse assessed as gastric ulceration at equimolar dosage of Ibuprofen 30 mg/kg, po relative to control; format: toxicity, organism-based, Stomach; set-up: dose 30 mg/kg, route oral; conditions: in vivo
Mus musculus [7] = test: Analgesic activity in mouse assessed as inhibition of acetic acid-induced writhing at 10 mg/kg, po administered 30 mins before to acetic acid challenge measured for 20 mins relative to control; format: functional, organism-based; set-up: dose 10 mg/kg; how it was run: as §2
Rattus norvegicus [8] = test: Antiinflammatory activity in Albino Wistar rat assessed as inhibition of carrageenan-induced paw edema at 10 mg/kg, po administered 1 hr before carrageenan challenge measured after 3 hrs by plethysmometer; format: functional; how it was run: as §1
Rattus norvegicus [9] = test: Antiinflammatory activity in Albino Wistar rat assessed as inhibition of carrageenan-induced paw edema at 10 mg/kg, po administered 1 hr before carrageenan challenge measured after 5 hrs by plethysmometer; format: functional; how it was run: as §1
Rattus norvegicus [10] = test: Ulcerogenicity in Albino Wistar rat assessed as gastric ulceration at 30 mg/kg, po relative to untreated control; format: toxicity, organism-based, Stomach; set-up: dose 30 mg/kg, route oral; conditions: in vivo; how it was run: as §3
Mus musculus [11] = test: Ulcerogenicity in mouse assessed as gastric ulceration at 30 mg/kg, po relative to untreated control; format: toxicity, organism-based, Stomach; set-up: dose 30 mg/kg, route oral; conditions: in vivo
[12] = Selectivity ratio of IC50 for human recombinant COX2 to IC50 for ram seminal vesicle COX1; format: tissue-based
How it was run: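 COX-1 and COX-2 purified chromatographically. Peroxidase read-out from TMPD oxidation during PGG2 to PGH2 reduction. Mix: 100 mM Tris-HCl pH 8.0, hematin, 3 mM EDTA, […], test compound; 1 min preincubation at 25 °C; started with arachidonic acid plus TMPD. Rate from absorbance rise at 603 nm over first 25 s. Ratio is IC50 COX-2/IC50 COX-1.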

SMILES: O=[N+]([O-])c1ccc(-n2cc(CSc3nc4ccccc4s3)nn2)cc1
- inhibition in vivo (Rattus norvegicus [1]): 75%
- inhibition in vivo (Rattus norvegicus [2]): 65.5%
- inhibition (Rattus norvegicus [3]): tde
- inhibition (Mus musculus [4]): Active
- Activity (Rattus norvegicus [5]): Non-toxic
- Activity (Mus musculus [6]): Non-toxic

SMILES: Clc1ccccc1-n1cc(CSc2nc3ccccc3s2)nn1
- inhibition in vivo (Rattus norvegicus [1]): 83.3%
- inhibition in vivo (Rattus norvegicus [2]): 78.1%
- inhibition (Rattus norvegicus [3]): tde
- inhibition (Mus musculus [4]): Active
- Activity (Rattus norvegicus [5]): Non-toxic
- Activity (Mus musculus [6]): Non-toxic

SMILES: CC(C)Cc1ccc(C(C)C(=O)O)cc1 (stereo unspecified) [IBUPROFEN]
- inhibition (Mus musculus [7]): Active
- inhibition in vivo at 10 mg/kg (Rattus norvegicus [8]): 69.5%
- inhibition in vivo at 10 mg/kg (Rattus norvegicus [9]): 71.7%
- Activity (Rattus norvegicus [10]): Toxic
- Activity (Mus musculus [11]): Toxic

SMILES: Clc1cccc(-n2cc(CSc3nc4ccccc4s3)nn2)c1
- inhibition in vivo (Rattus norvegicus [1]): 35%
- inhibition in vivo (Rattus norvegicus [2]): 39.6%

SMILES: Cc1ccccc1-n1cc(CSc2nc3ccccc3s2)nn1
- inhibition in vivo (Rattus norvegicus [1]): 47.3%
- inhibition in vivo (Rattus norvegicus [2]): 43.4%

SMILES: CCOc1ccc(-n2cc(CSc3nc4ccccc4s3)nn2)cc1
- inhibition in vivo (Rattus norvegicus [1]): 38.3%
- inhibition in vivo (Rattus norvegicus [2]): 34%

SMILES: CC1(C)O[C@H]2OC(Cn3cc(CSc4nc5ccccc5s4)nn3)[C@@H]3OC(C)(C)O[C@@H]3[C@@H]2O1 (stereo partly specified)
- Ratio IC50 [12]: 1.53
- inhibition in vivo (Rattus norvegicus [1]): 59.7%
- inhibition in vivo (Rattus norvegicus [2]): 56.6%

SMILES: O=[N+]([O-])c1cccc(-n2cc(CSc3nc4ccccc4s3)nn2)c1
- Ratio IC50 [12]: 5.21
- inhibition in vivo (Rattus norvegicus [1]): 11.7%
- inhibition in vivo (Rattus norvegicus [2]): 21.5%

SMILES: CC1(C)OCC(Cn2cc(CSc3nc4ccccc4s3)nn2)O1 (stereo unspecified)
- inhibition in vivo (Rattus norvegicus [1]): 53.3%
- inhibition in vivo (Rattus norvegicus [2]): 49%

SMILES: Fc1ccc(-n2cc(CSc3nc4ccccc4s3)nn2)cc1
- Ratio IC50 [12]: 0.441
- inhibition in vivo (Rattus norvegicus [1]): 77.8%
- inhibition in vivo (Rattus norvegicus [2]): 81.1%
- inhibition (Rattus norvegicus [3]): tde
- inhibition (Mus musculus [4]): Active
- Activity (Rattus norvegicus [5]): Non-toxic
- Activity (Mus musculus [6]): Non-toxic

SMILES: Brc1ccc(-n2cc(CSc3nc4ccccc4s3)nn2)cc1
- inhibition in vivo (Rattus norvegicus [1]): 75%
- inhibition in vivo (Rattus norvegicus [2]): 59.2%
- inhibition (Rattus norvegicus [3]): tde
- inhibition (Mus musculus [4]): Active
- Activity (Rattus norvegicus [5]): Non-toxic
- Activity (Mus musculus [6]): Non-toxic

SMILES: OCC(O)Cn1cc(CSc2nc3ccccc3s2)nn1 (stereo unspecified)
- inhibition in vivo (Rattus norvegicus [1]): 56.7%
- inhibition in vivo (Rattus norvegicus [2]): 52.8%

SMILES: Cc1ccc(-c2cc(C(F)(F)F)nn2-c2ccc(S(N)(=O)=O)cc2)cc1
- Ratio IC50 [12]: 0.0028

SMILES: c1ccc(-n2cc(CSc3nc4ccccc4s3)nn2)cc1
- inhibition in vivo (Rattus norvegicus [1]): 46.7%
- inhibition in vivo (Rattus norvegicus [2]): 32.1%

SMILES: Clc1ccc(-n2cc(CSc3nc4ccccc4s3)nn2)cc1
- Ratio IC50 [12]: 14.9
- inhibition in vivo (Rattus norvegicus [1]): 50%
- inhibition in vivo (Rattus norvegicus [2]): 43.4%

SMILES: O[C@@H]1[C@H](O)[C@@H](O)OC(Cn2cc(CSc3nc4ccccc4s3)nn2)[C@@H]1O (stereo partly specified)
- inhibition in vivo (Rattus norvegicus [1]): 63.3%
- inhibition in vivo (Rattus norvegicus [2]): 60.4%

SMILES: c1cncc(-n2cc(CSc3nc4ccccc4s3)nn2)c1
- inhibition in vivo (Rattus norvegicus [1]): 64%
- inhibition in vivo (Rattus norvegicus [2]): 56%
